ChEMBL document CHEMBL1140964, “1,8-Naphthyridines VII. New substituted 5-amino[1,2,4]triazolo[4,3-a][1,8]naphthyridine-6-carboxamides and their isosteric analogues, exhibiting notable anti-inflammatory and/or analgesic activities, but no acute gastrolesivity” (Eur J Med Chem, 2008)

Assays:
Rattus norvegicus [1] = test: Antiinflammatory activity against carrageenan-induced paw edema in Wistar rat at 10 mg/kg, po dose administered 1 hr before carrageenan challenge assessed after 3 hrs; format: functional
Mus musculus [2] = organism: Mus musculus; test: animal or person; details: Swiss, po, read-out: INH
Mus musculus [3] = test: Sedative activity in Swiss mouse assessed as inhibition on spontaneous locomotor activity at 12.5 mg/kg, po dose measured for every 5 mins during 60 to 90 mins; format: ADME, organism-based; parameters: dose 12.5 mg/kg, route oral
Procedure, shortened: (§1)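 Fasted Swiss mice (25–35 g, either sex) were given compound orally in 0.5% methylcellulose or vehicle. Each mouse was placed alone in a photobeam-type activity cage, with counts recorded every 5 min for 90 min. Pulses from the final 30 min were scored, with testing run 9:00–13:00. Percent inhibition was calculated versus controls (Student's t-test).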

Mus musculus [4] = test: Antinociceptive activity in Swiss mouse assessed as inhibition of acetic acid-induced writhing response at 0.8 mg/kg, po dose administered 1 hr before acetic acid challenge measured for 30 mins; format: functional
Mus musculus [5] = test: Antinociceptive activity in Swiss mouse assessed as inhibition of acetic acid-induced writhing response at 6.25 mg/kg, po dose administered 1 hr before acetic acid challenge measured for 30 mins; format: functional
Procedure, shortened: (§2)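 Swiss mice (25–35 g, either sex), fasted overnight, received compound orally in 0.5% methylcellulose or vehicle, with 8–10 per group. Testing started at 100 mg/kg with successive twofold dose reductions. Writhes were counted for 30 min after acetic acid injection. Percent inhibition of the writhing response was calculated versus vehicle controls (Student's t-test).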

Rattus norvegicus [6] = test: Antiinflammatory activity against carrageenan-induced paw edema in Wistar rat at 200 mg/kg, po dose administered 1 hr before carrageenan challenge assessed after 3 hrs; format: functional
Mus musculus [7] = test: Antinociceptive activity in Swiss mouse assessed as inhibition of acetic acid-induced writhing response at 1.6 mg/kg, po dose administered 1 hr before acetic acid challenge measured for 30 mins; format: functional
Mus musculus [8] = test: Sedative activity in Swiss mouse assessed as inhibition of spontaneous locomotor activity at 100 mg/kg, po dose measured for every 5 mins during 60 to 90 mins; format: organism-based; parameters: dose 100 mg/kg, route oral; procedure, shortened: as §1
Mus musculus [9] = test: Antinociceptive activity in Swiss mouse assessed as inhibition of acetic acid-induced writhing response at 50 mg/kg, po dose administered 1 hr before acetic acid challenge measured for 30 mins; format: functional; procedure, shortened: as §2
Mus musculus [10] = test: Antinociceptive activity in Swiss mouse assessed as inhibition of acetic acid-induced writhing response at 12.5 mg/kg, po dose administered 1 hr before acetic acid challenge measured for 30 mins; format: functional; procedure, shortened: as §2
Mus musculus [11] = test: Antinociceptive activity in Swiss mouse assessed as inhibition of acetic acid-induced writhing response at 25 mg/kg, po dose administered 1 hr before acetic acid challenge measured for 30 mins; format: functional; procedure, shortened: as §2
Mus musculus [12] = test: Sedative activity in Swiss mouse assessed as inhibition on spontaneous locomotor activity at 6.25 mg/kg, po measured for every 5 mins during 60 to 90 mins; format: ADME, organism-based; parameters: dose 6.25 mg/kg, route oral; procedure, shortened: as §1
Rattus norvegicus [13] = test: Antiinflammatory activity against carrageenan-induced paw edema in Wistar rat at 100 mg/kg, po dose administered 1 hr before carrageenan challenge assessed after 3 hrs; format: functional
Procedure, shortened: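 Wistar rats (250–300 g, either sex), fasted overnight, dosed by oral gavage with the compound suspended in 0.5% methylcellulose. Controls received vehicle alone, with 8–10 animals per group. Dosing started at 100 mg/kg and was halved stepwise. Carrageenan (1%, 0.1 mL) was injected subplantar 1 h post-dose. Paw volume was measured by plethysmometer immediately and at 3 h, and % inhibition of swelling was calculated versus controls (Student's t-test).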

Mus musculus [14] = test: Antinociceptive activity in Swiss mouse assessed as inhibition of acetic acid-induced writhing response at 100 mg/kg, po dose administered 1 hr before acetic acid challenge measured for 30 mins; format: functional; procedure, shortened: as §2
Mus musculus [15] = test: Antinociceptive activity in Swiss mouse assessed as inhibition of acetic acid-induced writhing response at 3.12 mg/kg, po dose administered 1 hr before acetic acid challenge measured for 30 mins; format: functional
Mus musculus [16] = test: Antinociceptive activity in Swiss mouse assessed as inhibition of acetic acid-induced writhing response at 200 mg/kg, po dose administered 1 hr before acetic acid challenge measured for 30 mins; format: functional
Rattus norvegicus [17] = test: Acute gastrolesivity in Wistar rat assessed as appearance of gastric lesions at 200 mg/kg, po after 5 hrs; format: toxicity, organism-based, Stomach; parameters: dose 200 mg/kg, route oral; details: in vivo
Procedure, shortened: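 Wistar rats (250–300 g, either sex), fasted overnight, given the compound orally at 200 mg kg-1 as a suspension in 0.5% methylcellulose by gavage (1 mL/100 g); 8 rats per compound. Stomachs were fixed in 2% formalin, opened along the greater curvature, and examined under a stereomicroscope by a blinded observer. The result is the number of rats with gastric damage over the number treated.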

Mus musculus [18] = test: Sedative activity in Swiss mouse assessed as inhibition on spontaneous locomotor activity at 25 mg/kg, po measured for every 5 mins during 60 to 90 mins; format: functional, organism-based; parameters: dose 25 mg/kg, route oral; procedure, shortened: as §1

Row | SMILES | inhibition in vivo at 10 mg/kg (Rattus norvegicus [1]) [%] | inhibition in vivo at 10 mg/kg (Mus musculus [2]) [%] | inhibition at 12.5 mg/kg (Mus musculus [3]) [%] | inhibition in vivo at 0.8 mg/kg (Mus musculus [4]) [%] | inhibition in vivo at 6.25 mg/kg (Mus musculus [5]) [%] | inhibition in vivo at 200 mg/kg (Rattus norvegicus [6]) [%] | inhibition in vivo at 1.6 mg/kg (Mus musculus [7]) [%] | inhibition at 100 mg/kg (Mus musculus [8]) [%] | inhibition in vivo at 50 mg/kg (Mus musculus [9]) [%] | inhibition in vivo at 12.5 mg/kg (Mus musculus [10]) [%] | inhibition in vivo at 25 mg/kg (Mus musculus [11]) [%] | inhibition at 6.25 mg/kg (Mus musculus [12]) [%] | inhibition in vivo at 100 mg/kg (Rattus norvegicus [13]) [%] | inhibition in vivo at 100 mg/kg (Mus musculus [14]) [%] | inhibition in vivo at 3.12 mg/kg (Mus musculus [15]) [%] | inhibition in vivo at 200 mg/kg (Mus musculus [16]) [%] | Activity (Rattus norvegicus [17]) | inhibition at 25 mg/kg (Mus musculus [18]) [%]
1 | COc1ccc2c(c1)c(CC(=O)O)c(C)n2C(=O)c1ccc(Cl)cc1 [INDOMETHACIN] | 51 | 84 | – | – | – | – | – | – | – | – | – | – | – | – | – | – | – | –
2 | CCN(CC)C(=O)c1c(N2CCN(C)CC2)c2cccnc2n2c(C(C)C)nnc12 | – | – | 74 | 3 | 83 | 34 | 39 | 94 | 85 | 92 | 90 | 19 | 23 | 88 | 85 | 86 | Non-toxic | 99
